One assay has as its system T1 CTL. In words: 51Cr-release assay. Format: cell-based. Conditions: without Fab'. An outline of the steps: (§1)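 51Cr-labeled P815 targets (2 × 10^3/well) in DMEM with FCS (5%) and Hepes (10 mM) plus 10-fold peptide dilutions, 10−6–10−13 M. Cloned CTL (6 × 10^3/well) added, 4 h at 37°C, then supernatant 51Cr counted. Specific lysis was derived from spontaneous and total release. Relative activity is the wt half-maximal-lysis concentration divided by the variant's, normalized by relative Kd competitor activity. Triplicates, at least two experiments.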

The test system of assay [1] is S14 CTL. Conditions: ref [4]; cited from earlier work.
The subject of assay [2] is S17 CTL. Nature of the assay: 51Cr-release assay. Conditions: without Fab'. Format: cell-based. Put shortly:
as §1

The subject of assay [3] is S14 CTL. Nature of the assay: 51Cr-release assay. Conditions: without Fab'. Format: cell-based. An outline of the steps:
as §1

The test system of assay [4] is S17 CTL. Nature of the assay: Interferon γ assay. Format: cell-based. Put shortly: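 CTL were incubated with peptide-sensitized P815 targets as in the cytotoxicity assay, with peptide derivatives at 10−6–10−11 M, some runs with SF1-1.1.1 Fab′ (anti-Kd α3) to block CD8 participation. After 24 h, supernatant IFN-γ was measured by ELISA and values were normalized to the wt ligand. Triplicates, at least two experiments.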

IASA-YIASAEK(ABA)I [P255A]: the “functional phenotype (antigen recognition versus TCR-ligand binding)” value in the assay on T1 CTL is “strong agonists”.

Take IASA-YILSAEK(ABA)I [P255L]: the functional phenotype entry in the assay with S14 CTL [1] was “antagonist”. Take IASA-YIPAAEK(ABA)I [S256A]: the “functional phenotype (antigen recognition versus TCR-ligand binding)” value in the assay with S17 CTL [2] is on record as “strong agonists”.

For the substance IASA-YIPSAAK(ABA)I [E258A], the “functional phenotype (antigen recognition versus TCR-ligand binding)” value with S14 CTL [3] is “weak agonists”. Consider IASA-YIPSAEK(ABA)I [WT], for which the “effect of blocking of CD8 (SF1-1.1.1 Fab') on IFN-γ production” value with S17 CTL [4] is “substantially increased”. IASA-YISSAEK(ABA)I [P255S]: the “functional phenotype (antigen recognition versus TCR-ligand binding)” value in the assay with S17 CTL [2] is recorded as “weak agonists”. For the same substance, the “effect of blocking of CD8 (SF1-1.1.1 Fab') on IFN-γ production” value in the assay with S17 CTL [4] is given as “substantially increased”.

The record behind these values is publication PMC2199177 (The Journal of Experimental Medicine, 1997).
